These results are taken from ChEMBL document CHEMBL3351648, “Synthesis and pharmacological evaluation of 6-aminonicotinic acid analogues as novel GABA(A) receptor agonists” (Eur J Med Chem, 2014).

Data set [1] addresses GABA-A receptor; anion channel. Nature of the data set: Displacement of [3H]muscimol from GABAA receptor in SPRD rat brain synaptic membranes by scintillation counting method. The data set is classed as cell membranes. The gist of the method:
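Rat synaptic membranes were thawed, homogenized in ice-cold 50 mM Tris-HCl pH 7.4, and spun at 48,000g for 10 min at 4 °C, with the wash repeated four times. Incubation was with 5 nM [3H]muscimol (final) and varying test concentrations for 60 min at 0 °C, then GF/C filtration and scintillation counting.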

For data set [2], the target named is T1, GABA-A receptor; alpha-1/beta-2/gamma-2 (Homo sapiens, UniProt P14867+P47870+P18507).
T1 sequence (P14867 whole entry): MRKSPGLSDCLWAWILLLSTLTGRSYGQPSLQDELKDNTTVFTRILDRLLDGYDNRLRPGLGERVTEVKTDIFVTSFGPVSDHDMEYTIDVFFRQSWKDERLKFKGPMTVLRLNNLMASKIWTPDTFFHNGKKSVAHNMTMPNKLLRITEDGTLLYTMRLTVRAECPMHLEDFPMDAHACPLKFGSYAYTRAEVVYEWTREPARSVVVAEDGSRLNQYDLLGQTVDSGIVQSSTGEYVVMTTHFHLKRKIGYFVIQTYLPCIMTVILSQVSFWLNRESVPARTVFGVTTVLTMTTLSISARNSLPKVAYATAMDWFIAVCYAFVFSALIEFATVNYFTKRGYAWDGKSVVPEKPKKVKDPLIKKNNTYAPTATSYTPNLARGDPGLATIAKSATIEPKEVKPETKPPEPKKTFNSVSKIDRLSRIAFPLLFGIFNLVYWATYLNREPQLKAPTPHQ
T1 sequence (P47870 whole entry): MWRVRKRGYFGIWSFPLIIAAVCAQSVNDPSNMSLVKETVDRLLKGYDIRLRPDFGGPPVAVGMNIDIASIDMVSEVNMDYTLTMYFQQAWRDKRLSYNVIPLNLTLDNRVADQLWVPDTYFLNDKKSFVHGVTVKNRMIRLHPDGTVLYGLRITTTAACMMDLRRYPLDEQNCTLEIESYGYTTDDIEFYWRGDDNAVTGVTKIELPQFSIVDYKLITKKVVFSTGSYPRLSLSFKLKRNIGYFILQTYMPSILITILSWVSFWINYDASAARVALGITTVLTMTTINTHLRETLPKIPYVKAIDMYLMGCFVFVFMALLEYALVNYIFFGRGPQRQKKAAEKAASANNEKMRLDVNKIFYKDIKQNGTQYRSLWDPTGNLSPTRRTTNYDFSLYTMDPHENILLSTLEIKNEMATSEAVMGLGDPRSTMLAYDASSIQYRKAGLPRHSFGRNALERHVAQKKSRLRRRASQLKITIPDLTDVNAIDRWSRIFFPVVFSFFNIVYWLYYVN
T1 sequence (P18507 whole entry): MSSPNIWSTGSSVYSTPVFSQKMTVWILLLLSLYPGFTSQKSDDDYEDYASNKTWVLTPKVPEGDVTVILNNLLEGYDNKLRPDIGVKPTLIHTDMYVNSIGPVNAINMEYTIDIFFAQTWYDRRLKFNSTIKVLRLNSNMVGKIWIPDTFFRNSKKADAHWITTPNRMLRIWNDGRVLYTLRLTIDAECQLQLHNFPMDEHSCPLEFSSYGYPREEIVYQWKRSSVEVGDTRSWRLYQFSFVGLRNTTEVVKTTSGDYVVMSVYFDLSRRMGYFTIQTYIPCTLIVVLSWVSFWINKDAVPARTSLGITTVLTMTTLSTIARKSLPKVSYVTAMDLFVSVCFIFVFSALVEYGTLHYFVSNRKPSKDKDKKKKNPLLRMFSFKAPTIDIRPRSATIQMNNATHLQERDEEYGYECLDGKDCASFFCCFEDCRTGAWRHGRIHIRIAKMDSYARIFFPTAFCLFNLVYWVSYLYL
Nature of the data set: (§1) Agonist activity at human GABAAalpha1beta2gamma2S receptor expressed in tsA-201cells by FLIPR membrane potential blue assay. The settings on record: tsa-201. The gist of the method: (§2)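 tsA201 cells (8×10^5 per 6 cm dish) were transfected with α1, α2, α3 or α5 plus β2 and γ2S cDNAs (1:1:3), or with ρ1 alone. Next day cells were replated into poly-D-lysine 96-well plates. After 16–24 h they were washed with Krebs buffer pH 7.4, given membrane-potential dye, held 30 min at 37 °C, and read at 560 nm emission. Concentration-response curves used ΔFU before versus after agonist; duplicates were run ≥3 times.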

Data set [3] has as its target GABA-A receptor; alpha-1/beta-2/gamma-2 (Homo sapiens) (UniProt P14867+P47870+P18507). Kind of data set: Agonist activity at human GABAAalpha1beta2gamma2S receptor expressed in tsA-201cells at 1 mM by FLIPR membrane potential blue assay. Type of data set: cell-based. The gist of the method:
(§3)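 Transfected tsA201 cells (α1β2γ2S or ρ1) were loaded with membrane-potential dye in Krebs buffer pH 7.4 for 30 min at 37 °C. Compound was applied at a single 1 mM concentration. Response was read as fluorescence change at 560 nm emission before versus after addition, in duplicate on ≥3 occasions.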

Data set [4] is described as follows: Dissociation constant, pKa of the compound by diode array detector method. Type of data set: physicochemical. The gist of the method:
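pKa was determined by titration in methanol cosolvent at 23–48%, with three titrations per compound. An in-line diode-array detector recorded UV-Vis spectra, and the titration was mapped against the spectra of the protonated and unprotonated species.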

Data set [5] deals with T2, GABA-A receptor; alpha-1/beta-2/gamma-2 (Homo sapiens, UniProt P14867+P18507+P47870).
T2 sequence (P14867 whole entry): T1 sequence (P14867 whole entry)
T2 sequence (P47870 whole entry): T1 sequence (P47870 whole entry)
T2 sequence (P18507 whole entry): T1 sequence (P18507 whole entry)
The data set is described as §1. The following applies: read-out: EC50. The gist of the method:
as §2

For data set [6], the target named is T3, Gamma-aminobutyric acid receptor subunit rho-1 (Homo sapiens, UniProt P24046). Nature of the data set: Agonist activity at human GABAA rho1 expressed in tsA-201cells by FLIPR membrane potential blue assay. The following applies: tsa-201. The gist of the method:
as §2

Data set [7] concerns the target T3, Gamma-aminobutyric acid receptor subunit rho-1. Nature of the data set: Agonist activity at human GABAA rho1 expressed in tsA-201cells at 1 mM by FLIPR membrane potential blue assay. The data set is classed as cell-based. The gist of the method:
as §3

In data set [8] the target is T4, GABA A receptor alpha-2/beta-2/gamma-2 (Homo sapiens, UniProt P18507+P47869+P47870).
T4 sequence (P47870 whole entry): T1 sequence (P47870 whole entry)
T4 sequence (P18507 whole entry): T1 sequence (P18507 whole entry)
T4 sequence (P47869 whole entry): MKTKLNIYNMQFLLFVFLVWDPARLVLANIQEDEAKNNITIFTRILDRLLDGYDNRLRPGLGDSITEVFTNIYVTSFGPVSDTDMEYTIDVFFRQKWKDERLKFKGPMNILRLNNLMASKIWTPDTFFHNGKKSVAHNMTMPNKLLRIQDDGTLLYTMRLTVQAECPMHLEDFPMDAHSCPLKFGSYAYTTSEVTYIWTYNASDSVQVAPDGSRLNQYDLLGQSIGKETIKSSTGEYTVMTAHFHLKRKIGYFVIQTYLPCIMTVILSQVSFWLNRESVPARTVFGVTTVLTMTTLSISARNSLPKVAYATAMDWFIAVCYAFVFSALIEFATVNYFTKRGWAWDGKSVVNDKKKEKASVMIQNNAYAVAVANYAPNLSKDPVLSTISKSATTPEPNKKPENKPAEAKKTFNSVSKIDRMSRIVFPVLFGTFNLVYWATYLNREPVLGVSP
Nature of the data set: Agonist activity at human GABAAalpha2beta2gamma2S receptor expressed in tsA-201cells by FLIPR membrane potential blue assay. The gist of the method:
as §2

Data set [9] concerns the target GABA A receptor alpha-2/beta-2/gamma-2 (Homo sapiens) (UniProt P47870+P18507+P47869). Kind of data set: Agonist activity at human GABAAalpha2beta2gamma2S receptor expressed in tsA-201cells by FLIPR membrane potential blue assay relative to GABA.
Data set [10] deals with T5, GABA A receptor alpha-3/beta-2/gamma-2 (Homo sapiens, UniProt P18507+P34903+P47870).
T5 sequence (P47870 whole entry): T1 sequence (P47870 whole entry)
T5 sequence (P18507 whole entry): T1 sequence (P18507 whole entry)
T5 sequence (P34903 whole entry): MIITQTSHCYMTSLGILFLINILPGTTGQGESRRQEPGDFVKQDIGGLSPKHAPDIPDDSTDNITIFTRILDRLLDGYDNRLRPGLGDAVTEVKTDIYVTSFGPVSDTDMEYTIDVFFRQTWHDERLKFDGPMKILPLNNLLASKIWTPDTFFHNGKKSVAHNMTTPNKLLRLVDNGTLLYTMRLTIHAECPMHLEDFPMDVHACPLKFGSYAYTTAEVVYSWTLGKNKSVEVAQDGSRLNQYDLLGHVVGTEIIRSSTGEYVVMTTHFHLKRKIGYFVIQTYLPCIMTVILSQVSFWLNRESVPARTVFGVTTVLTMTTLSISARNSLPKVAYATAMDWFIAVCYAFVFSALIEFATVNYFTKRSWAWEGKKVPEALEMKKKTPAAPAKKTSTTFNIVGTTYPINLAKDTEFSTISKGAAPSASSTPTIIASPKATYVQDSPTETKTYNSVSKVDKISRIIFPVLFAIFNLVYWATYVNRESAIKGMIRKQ
Nature of the data set: Agonist activity at human GABAAalpha3beta2gamma2S receptor expressed in tsA-201cells by FLIPR membrane potential blue assay. The gist of the method:
as §2

Data set [11] has as its target GABA A receptor alpha-3/beta-2/gamma-2 (Homo sapiens) (UniProt P47870+P18507+P34903). Kind of data set: Agonist activity at human GABAAalpha3beta2gamma2S receptor expressed in tsA-201cells by FLIPR membrane potential blue assay relative to GABA.
Data set [12] in a line: Agonist activity at human GABAAalpha5beta2gamma2S receptor expressed in tsA-201cells by FLIPR membrane potential blue assay. Type of data set: cell membranes.
Another data set deals with tsA-201. Nature of the data set: Agonist activity at human GABAAalpha5beta2gamma2S receptor expressed in tsA-201cells by FLIPR membrane potential blue assay relative to GABA.
Data set [13] addresses T3, Gamma-aminobutyric acid receptor subunit rho-1. Nature of the data set: Agonist activity at human GABAA rho1 expressed in tsA-201cells by FLIPR membrane potential blue assay relative to GABA.

Calls of active or inactive are those of the source. No cut-off for these calls is given here. Bounds are passed on as bounds.

T3 sequence (P24046 whole entry): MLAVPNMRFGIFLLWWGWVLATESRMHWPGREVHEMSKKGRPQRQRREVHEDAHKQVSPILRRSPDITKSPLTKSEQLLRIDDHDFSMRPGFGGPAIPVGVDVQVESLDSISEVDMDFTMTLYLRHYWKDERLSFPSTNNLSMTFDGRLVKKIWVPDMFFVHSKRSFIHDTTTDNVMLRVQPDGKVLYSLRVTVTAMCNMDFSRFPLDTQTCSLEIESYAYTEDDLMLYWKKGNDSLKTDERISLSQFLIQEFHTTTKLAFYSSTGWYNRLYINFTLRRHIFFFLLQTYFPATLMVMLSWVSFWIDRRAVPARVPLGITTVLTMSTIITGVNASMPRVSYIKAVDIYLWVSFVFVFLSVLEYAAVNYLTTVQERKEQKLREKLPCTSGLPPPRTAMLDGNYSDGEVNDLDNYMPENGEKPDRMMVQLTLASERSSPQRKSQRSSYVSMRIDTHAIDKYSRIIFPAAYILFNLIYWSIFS

The Ki is a dissociation constant, usually derived from enzyme kinetics or from competition with a known ligand. Read a low Ki as higher affinity. The pKi is the negative decadic logarithm of the Ki, by convention in mol/L. The term EC50 denotes the concentration that produces a half-maximal response. For orientation: pKa means the negative logarithm of the acid dissociation constant. Consider `O=C(O)C1CN=CNC1` (stereo not drawn), for which, in data set [1], affinity was put at a Ki of 5.3 µM and the pKi worked out at 5.29. In addition, the 50% effective concentration (EC50) result in data set [2] is “Active”. In addition, the Rmax in data set [3] came out at 25%. In [4], this compound had a pKa of 12.2.
As a reminder, the pEC50 is −log10 of the EC50, conventionally taken in molar units. Take `Cc1cc(N)ncc1C(=O)O`: the affinity in data set [1], expressed as Ki, was 3.6 µM. In addition, the concentration giving a half-maximal response (EC50) in [5] was greater than 1 mM; in [6] it was “Active”. The pEC50 in data set [2] was less than 3. Besides, the outcome in data set [7] was Active.
`O=C(O)C1CCNCC1` [ISONIPECOTIC ACID]: in data set [1], affinity was put at a Ki of 0.51 µM. In addition, the 50% effective concentration (EC50) entry in data set [2] is “Active”; in data set [6], “Active”; in data set [8], 24 µM; in data set [10] it was 17 µM; in [12], 2800 nM. The Rmax in [3] is 66%; in data set [9], 85%; in data set [11], 85%; with tsA-201, 115%. In data set [7], the outcome was Active. Besides, in [12], the negative logarithm of the EC50 (pEC50) is 5.54. In addition, the Rmax entry in [13] is “inactive”.
